Compound activity: PubChem, NMMLSC
Only some compounds are listed: those with a hit (about 0.96% of all), similar ones and a draw of the others.
LAP4-GFP MLPCN: yeast TOR pathway LAP4-GFP modulation | hit rate 0.34% among 320,000 | GFP response vs DMSO, % at 10 µM | S. cerevisiae LAP4-GFP multiplex, flow cytometry GFP, 3 h; median GFP as percent of DMSO wells;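 active means GFP response vs DMSO above a set limit, about the screen mean plus 3 SD, cut at about 150% in these data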
CIT2-GFP yeast: alters CIT2-GFP fluorescence in TOR pathway yeast screen. hit rate 0.065% among 320,000. GFP response vs DMSO, % at 10 µM. S. cerevisiae CIT2-GFP strain, flow cytometry, 3 h; 100 means same as DMSO wells;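 active means GFP response relative to DMSO above a set limit, near the screen mean plus 3 SD, cut at about 150% in these data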;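 further: ratio of well median GFP fluorescence to mean of DMSO wells on the plate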
MEP2 TOR yeast: alters MEP2-GFP fluorescence in TOR pathway yeast screen | hit rate 0.51% among 330,000 | GFP response vs DMSO, % at 10 µM | S. cerevisiae MEP2-GFP strain, flow cytometry GFP, 3 h; 100% = DMSO control level;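 active means GFP response versus DMSO above a set limit, roughly screen mean plus 3 SD, cut at about 180% in these data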;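 further: median GFP fluorescence of the barcode-gated MEP2-GFP cells per well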
RPL19A-GFP yeast: alters RPL19A-GFP fluorescence in TOR pathway yeast screen | percent response vs DMSO, % at 10 µM | hit rate 0.3% among 330,000 | S. cerevisiae RPL19A-GFP strain, flow cytometry, 3 h; hits give low values;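 active means percent response vs DMSO below 50%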;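 further: median channel GFP fluorescence of the barcoded RPL19A-GFP strain; ratio of sample median GFP to plate DMSO average so 100% = DMSO; lower means less RPL19A-GFP as with rapamycin TOR inhibition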
T cell modulator: modulates CD8 T cell binding to vesicles; 2C CD8+ T cell-vesicle binding, flow cytometry; hits give low values; response (vesicle binding), % at 7 µM; hit rate 0.068% among 330,000; AID 2052;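 active means response, share of CD8 T cells binding vesicles, and their 90th percentile fluorescence all below set limits, cut at about 80% in these data, passing the limit was not always enough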;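 further: values below 100% mean blocked vesicle binding to the CD8+ T cells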
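material = purified 2C TCR transgenic mouse naive CD8+ T cells | controls = Unloaded micro-vesicles (low), QL9 vesicles with 0.7% DMSO (high) | detection = cytometric PE anti-B7-1 and Alexa647 anti-CD8 signals after 1% paraformaldehyde fixation | incubation = binding step 1.5 h, 37 °C, antibody labelling 20 min, ice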
AGP1 TOR yeast: yeast TOR pathway AGP1-GFP modulation; S. cerevisiae AGP1-GFP multiplex flow cytometry, 3 h; GFP as percent of DMSO wells; GFP response vs DMSO, % at 10 µM; hit rate 0.02% among 320,000; AID 2066;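 active means GFP response relative to DMSO above a set limit, near screen average plus 3 SD, cut at about 150% in these data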;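 further: median GFP channel fluorescence of the gated AGP1 strain per well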
LAP4 cherry2: reconfirmed LAP4-GFP TOR pathway modulator in yeast; shares compounds with LAP4-GFP MLPCN; GFP response vs DMSO, % at 10 µM; S. cerevisiae LAP4-GFP strain, flow cytometry GFP, 3 h; hit rate 20% among 590;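 active means GFP signal as percent of the solvent control above about 150%, meaning raised reporter expression, limit read from the data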;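 further: ratio of well median GFP fluorescence to plate DMSO mean so 100% = DMSO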
MEP2-GFP pick2: yeast MEP2-GFP modulation, second cherry pick. shares compounds with LAP4-GFP MLPCN. AID 2622. GFP response vs DMSO, % at 10 µM. S. cerevisiae MEP2-GFP strain, flow cytometry GFP, 3 h. hit rate 10% among 590;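 active means GFP signal above 150% of the solvent control wells, that is a rise of more than half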;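 further: median channel GFP fluorescence of all gated yeast cells per well; ratio of median GFP to plate DMSO average so 100% = DMSO level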
RPL19A GFP CP2: yeast RPL19A-GFP TOR reporter modulation, second cherry pick. shares compounds with LAP4-GFP MLPCN. S. cerevisiae RPL19A-GFP strain, flow cytometry GFP, 3 h; hits give low values; 100% means same as DMSO wells. GFP response vs DMSO, % at 10 µM. hit rate 3% among 590. AID 2623;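 active means under 65% GFP response relative to DMSO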;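 further: median GFP channel fluorescence per well over the all cells gate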
CIT2-GFP pick2: yeast CIT2-GFP TOR reporter modulation, second cherry pick. shares compounds with LAP4-GFP MLPCN. S. cerevisiae CIT2-GFP strain, flow cytometry GFP, 3 h; DMSO control wells read 100%. GFP response vs DMSO, % at 10 µM. hit rate 8% among 590;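 active means GFP response vs DMSO above about 150%, limit read from the data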;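 further: median green fluorescence per well over all gated yeast cells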
AGP1-GFP pick2: reconfirmed modulator of AGP1-GFP TOR reporter in yeast. shares compounds with LAP4-GFP MLPCN. S. cerevisiae AGP1-GFP strain, flow cytometry GFP, 3 h. percent response vs DMSO, % at 10 µM. 590 tested, under 10 active. AID 2643;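 active means over 150 percent of DMSO response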;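 further: median GFP channel fluorescence over all cells without mother daughter split; sample median GFP divided by mean DMSO control so 100% equals DMSO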
s288c autofluor: counter-screen for compound autofluorescence in yeast s288c cells; fluorescence change (kMESF span) at 33 µM; S. cerevisiae s288c, 520 nm autofluorescence, flow cytometry, 3 h; hits give high values; zero means same as solvent-only cells; 610 tested, under 10 active; shares compounds with LAP4-GFP MLPCN;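 active means fluorescence span over the dose series, or activity score, above about 33, limit read from the data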
Yeast autofl DR: TOR screen hit shows autofluorescence in yeast s288c | shares compounds with LAP4-GFP MLPCN | S. cerevisiae s288c parental, compound autofluorescence, flow cytometry, 3 h | fluorescence change (span) at 33 µM | 110 tested, under 10 active;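 active means fluorescence change span, or the activity score built from it, above 25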
TORC1 bypass: stops wildtype yeast growth while TORC1 bypass cells still grow; S. cerevisiae BY4741 spot growth rating, 48-72 h; hits give low values; shares compounds with LAP4-GFP MLPCN; 120 tested, under 10 active; growth rating (0-3) at 30 µM;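 active means growth rating at most 1 for wild type yeast while the TORC1 bypass strain still grows fully, rated 3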
* = called active by the depositor; i = inactive; · = no result shown; [ ] = dose if it differs, or a comment.

SMILES | LAP4-GFP MLPCN | CIT2-GFP yeast | MEP2 TOR yeast | RPL19A-GFP yeast | T cell modulator | AGP1 TOR yeast | s288c autofluor | others
Cc1ccc(S(=O)(=O)N2CCCC2C(=O)NCc2ccncc2)cc1 (configuration not stated) | 100.0 | 160.7* | 112.0 | 97.7 | 220.3 | 109.9 | 0 | LAP4 cherry2=101.9;MEP2-GFP pick2=113.1;RPL19A GFP CP2=100.4;CIT2-GFP pick2=107.4;AGP1-GFP pick2=100.1
CCN(CCCNC(=O)CNC(=O)c1nn(-c2ccc(OC)c(OC)c2)c(=O)c2ccccc12)c1ccccc1 | 100.9 | 94.0 | 94.9 | 93.6 | 246.2 | 97.2 | ·
O=C(/C=C/c1cccc(Cl)c1)c1nc2ccccc2[nH]1 | 228.5* | 68.5 | 84.1 | 79.0 | 185.3 | 75.7 | 2.7 | LAP4 cherry2=235.5*;MEP2-GFP pick2=148.5;RPL19A GFP CP2=77.5;CIT2-GFP pick2=141.8;AGP1-GFP pick2=82.7
CC1CCN(S(=O)(=O)N2CCCC(C(=O)NCc3ccc(F)cc3)C2)CC1 (configuration not stated) | 90.9 | 101.2 | 147.1 | 63.2 | 325.6 | 17.8 | · | LAP4 cherry2=101.2;MEP2-GFP pick2=101.3;RPL19A GFP CP2=98.0;CIT2-GFP pick2=105.7;AGP1-GFP pick2=99.8
COc1ccc(OCC(=O)NNC(=S)NC(=O)C2CCCCC2)cc1 | 170.1* | 116.2 | 126.8 | 105.9 | 279.8 | 104.4 | 2.43 | LAP4 cherry2=240.4*;MEP2-GFP pick2=139.8;RPL19A GFP CP2=112.8;CIT2-GFP pick2=154.9*;AGP1-GFP pick2=105.6
CC(=O)SC(C[N+](=O)[O-])c1cn(C(C)=O)c2ccccc12 (configuration not stated) | 229.3* | 83.3 | 97.7 | 92.7 | 424.1 | 101.2 | 0.41 | Yeast autofl DR=0.83;TORC1 bypass=3
CCn1c(=O)c([N+](=O)[O-])c(NCc2ccco2)c2ccccc21 | 201.1*[may fluoresce green] | 95.1 | 109.0 | 92.1 | 340.6 | 96.3 | · | LAP4 cherry2=104.2;MEP2-GFP pick2=115.3;RPL19A GFP CP2=97.8;CIT2-GFP pick2=107.1;AGP1-GFP pick2=100.8
O=C(CNS(=O)(=O)c1ccc(F)cc1)Nc1ccc(C(F)(F)F)cc1 | 94.6 | · | 100.8 | 104.4 | 353.2 | 100.6 | ·
COc1cc(/C=C2\C(=O)N(CCC#N)N=C2C)c(Br)cc1OC(C)C | 192.3* | 89.4 | 92.0 | 105.2 | 243.6 | 86.5 | -0.41
O=c1c2cc(Cl)ccc2nc(-c2ccc([N+](=O)[O-])cc2)n1O | 134.5 | 75.6 | 95.7 | 64.5 | 128.0 | 79.4 | 0.3 | LAP4 cherry2=157.7*;MEP2-GFP pick2=153.1*;RPL19A GFP CP2=45.6*;CIT2-GFP pick2=144.8;AGP1-GFP pick2=75.4
Cc1ccc(C(=O)NNC(=S)NC(=O)COc2ccccc2)cc1 | 275.1* | 96.5 | 129.9 | 101.5 | 229.5 | 91.3 | -5.34 | Yeast autofl DR=0.68;TORC1 bypass=3
COc1ccc(-c2[nH]n(-c3ccc([N+](=O)[O-])cc3)c(=O)c2C=NCC2CCCO2)cc1 (configuration not stated) | 95.2 | 99.8 | 98.1 | 94.1 | 386.6 | 96.5 | ·
CCC(=O)Oc1oc(-c2ccccc2)nc1C=Nc1ccc(C)cc1 | 103.0 | 90.3 | 95.6 | 101.4 | 221.8 | 102.0 | -0.5
COc1cc2c(cc1OC)CN(C(=O)c1ccc3[nH]c(C)c(C)c3c1)CC2 | 102.7 | 95.4 | 92.2 | 93.7 | 129.2 | 94.8 | ·
Cc1cc(C)c2nc(NC(=O)c3ccc([N+](=O)[O-])o3)sc2c1 | 81.4 | 93.3 | 97.3 | 99.9 | 395.6 | 87.7 | ·
COC1=C(N)C(=O)c2nc(-c3nc(C(=O)O)c(C)c(-c4ccc(OC)c(OC)c4O)c3N)ccc2C1=O | 218.4* | 71.1 | 132.1 | 59.9 | 438.7 | 67.4 | · | LAP4 cherry2=308.6*;MEP2-GFP pick2=251.5*;RPL19A GFP CP2=95.5;CIT2-GFP pick2=349.1*;AGP1-GFP pick2=98.1
CCc1ccc(OCC(=O)NNC(=S)NC(=O)C2CC2)c(Br)c1 | 166.2* | 88.3 | 116.2 | 106.0 | i | 93.5 | 0.71 | Yeast autofl DR=0.73;TORC1 bypass=3
CCOC(=O)CS(=O)(=O)c1nc(-c2ccccc2)cc(C(F)(F)F)n1 | 179.6* | 83.6 | 131.1 | 87.6 | 367.6 | 115.3 | 0.41 | Yeast autofl DR=0.16;TORC1 bypass=3
O=[N+]([O-])c1cc(Cl)cc(/C=N\Nc2ccccn2)c1O | 146.5 | 74.4 | 121.7 | 52.2 | 356.6 | 45.8 | 2.7 | LAP4 cherry2=179.4*;MEP2-GFP pick2=192.1*;RPL19A GFP CP2=82.2;CIT2-GFP pick2=165.5*;AGP1-GFP pick2=84.4
CCC(=O)Oc1oc(-c2ccccc2)nc1C=Nc1ccccc1OC | 103.2 | 80.6 | 98.7 | 94.2 | 528.5 | 91.9 | 0
O=C(Nc1nc(-c2ccccc2)cs1)c1ccco1 | 113.5 | 85.5 | 94.2 | 98.1 | 226.5 | 91.2 | ·
CCC1=Nc2cc(C(=O)NCc3ccco3)ccc2Sc2ccc(Cl)cc21 | 100.0 | 106.2 | 111.1 | 103.1 | 93.1 | 108.2 | ·
COc1ccccc1Nc1ncnc2c1c(C)c(C)n2CCO | 96.8 | 109.1 | 113.5 | 105.3 | 168.2 | 105.2 | ·
CCc1ccc([C@H]2C(C(=O)O)=C[C@@H](CC3CCCC3)N2S(=O)(=O)c2ccc(C)cc2)cc1 | 97.6 | 75.0 | 96.0 | 104.4 | 226.3 | 89.4 | ·
CCCCC(=O)NNC(=S)NC(=O)c1ccc(C)cc1 | 192.8* | 111.1 | 114.5 | 95.6 | 399.6 | 129.2 | 1.11 | Yeast autofl DR=0.89;TORC1 bypass=3
COc1ccc(-c2ncncc2-c2csc(C)n2)c(O)c1OC | 99.3 | 89.5 | 98.7 | 98.0 | 340.4 | 90.9 | ·
Cc1noc(C)c1NC(=O)N(C)C[C@@H]1Oc2ccc(NC(=O)CCC(F)(F)F)cc2CC(=O)N([C@@H](C)CO)C[C@@H]1C | 95.3 | 89.1 | 92.8 | 94.9 | 218.3 | 95.9 | ·
COc1ccc(-n2c3c(c(=O)[nH]c2=O)C(NS(=O)(=O)c2ccc(Cl)cc2)(C(F)(F)F)C(=O)N3)cc1 (configuration not stated) | 104.6 | 95.4 | 95.8 | 97.3 | 202.4 | 101.1 | ·
CCCOc1ccc(C(=O)NNC(=S)NC(=O)c2ccco2)cc1 | 154.2* | 111.0 | 109.9 | 112.1 | 398.7 | 112.5 | 1.11
